Data: ChEMBL document CHEMBL1130096, “2-Cyclopropylindoloquinones and their analogues as bioreductively activated antitumor agents: structure-activity in vitro and efficacy in vivo” (J Med Chem, 1997)

Key:
Mus musculus [1] = test: compound was evaluated in vivo in mice bearing [RIF-1] tumor cells 90 mg kg-1 drug dose. MTD is the […].; assay type: functional
Mus musculus [2] = test: compound was evaluated in vivo in mice bearing [KHT] tumor cells at 90 mg kg-1 drug dose. MTD is the […].; assay type: functional
Mus musculus [3] = test: compound was evaluated in vivo in mice bearing [RIF-1] tumor cells for the relative surviving fraction of cells at 50 mg kg-1 drug dose.; assay type: functional
Summary of the method: (§1)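 Mice bearing RIF-1 or KHT murine sarcomas. Maximum tolerated dose (MTD) established for each drug. Drug given alone at MTD, or at 20 or 50 mg kg-1 combined with a single X-ray dose: 15 Gy for RIF-1, 10 Gy for KHT. Radiation dose chosen to kill most oxic tumor cells. Read-out was tumor cell surviving fraction relative to untreated control, reported as mean.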

V79 [4] = test: In vitro concentration required to kill 50% of the aerobic cells; assay type: functional, Cricetulus griseus
Mus musculus [5] = test: compound was evaluated in vivo in mice bearing [KHT] tumor cells for the relative surviving fraction of cells at 90 mg kg-1 drug dose.; assay type: functional; summary of the method: as §1
Mus musculus [6] = test: compound was evaluated in vivo in mice bearing [KHT] tumor cells at 20 mg kg-1 drug dose. MTD is the […].; assay type: functional
Mus musculus [7] = test: compound was evaluated in vivo in mice bearing [RIF-1] tumor cells at 20 mg kg-1 drug dose. MTD is the […].; assay type: functional
Mus musculus [8] = test: compound was evaluated in vivo in mice bearing [KHT] tumor cells for the relative surviving fraction of cells at 20 mg kg-1 drug dose.; assay type: functional; summary of the method: as §1
Mus musculus [9] = test: compound was evaluated in vivo in mice bearing [RIF-1] tumor cells for the relative surviving fraction of cells at 90 mg kg-1 drug dose.; assay type: functional; summary of the method: as §1
Mus musculus [10] = test: compound was evaluated in vivo in mice bearing [KHT] tumor cells at 50 mg kg-1 drug dose. MTD is the […].; assay type: functional
Mus musculus [11] = test: compound was evaluated in vivo in mice bearing [KHT] tumor cells for the relative surviving fraction of cells at 50 mg kg-1 drug dose.; assay type: functional; summary of the method: as §1
Mus musculus [12] = test: compound was evaluated in vivo in mice bearing [RIF-1] tumor cells at 50 mg kg-1 drug dose. MTD is the […].; assay type: functional
[13] = Hypoxic cytotoxic ratios of the concentration required to kill 50% of the aerobic cells and concentration required to kill hypoxic cells; assay type: cell-based, Cricetulus griseus; settings: chinese hamster, V79 cells; read-out: HCR
V79 [14] = test: In vitro concentration required to kill hypoxic cells V79-379A cells; assay type: functional, Cricetulus griseus
Mus musculus [15] = test: compound was evaluated in vivo in mice bearing [RIF-1] tumor cells for the relative surviving fraction of cells at 20 mg kg-1 drug dose.; assay type: functional; summary of the method: as §1
Mus musculus [16] = test: compound was evaluated in vivo mice bearing [RIF-1] murine sarcoma tumor cells at 100 mgkg-1 drug dose. MTD is the […].; assay type: functional
Mus musculus [17] = test: compound was were evaluated in vivo in mice bearing [KHT] murine sarcoma tumor cells at 100 mg kg-1 drug dose. MTD is the […].; assay type: functional
Mus musculus [18] = test: compound was evaluated in vivo in mice bearing [RIF-1] murine sarcoma tumor cells at 100 mgkg-1 drug dose. MTD is the […].; assay type: functional
Mus musculus [19] = test: compound was evaluated in vivo in mice bearing [KHT] murine sarcoma tumor cells at 100 mg kg-1 drug dose. MTD is the […].; assay type: functional
V79 [20] = test: In vitro concentration required to kill hypoxic cells V79-379A cells was determined for all the compounds using the MTT(3-(4,5-dimethylthiazol-2-y1)-2,5-diphenyl-2H-tetrazolium bromide) assay; assay type: functional, Cricetulus griseus
[21] = hypoxic cytotoxic ratios (HCR) of the concentration required to kill 50% of the aerobic cells and concentration required to kill hypoxic cells; settings: read-out: HCR
V79 [22] = test: In vitro concentration required to kill 50% of the aerobic cells under the conditions of the assay; assay type: functional, Cricetulus griseus

Structure (SMILES) | C50 (V79 [4]) [µM] | selectivity ratio [13] | C50 (V79 [14]) [µM] | further results
Cc1c(CO)c2c(n1C)C(=O)C=C(N1CC1C)C2=O (stereo not drawn) | 94 | 188 | 0.5 | MTD (Mus musculus [1]): 90 mg/kg; MTD (Mus musculus [2]): 90 mg/kg; Mean relative surviving fraction (Mus musculus [3]): <0.0001; Mean relative surviving fraction (Mus musculus [5]): 0.15; MTD (Mus musculus [6]): 90 mg/kg; MTD (Mus musculus [7]): 90 mg/kg; Mean relative surviving fraction (Mus musculus [8]): 0.008; Mean relative surviving fraction (Mus musculus [9]): 0.02; MTD (Mus musculus [10]): 90 mg/kg; Mean relative surviving fraction (Mus musculus [11]): 0.005; MTD (Mus musculus [12]): 90 mg/kg; Mean relative surviving fraction (Mus musculus [15]): <0.0001
COC1=CC(=O)c2c(c(COC(N)=O)cn2C)C1=O | 3.1 | 83.8 | 0.037 | –
COC(=O)c1c2c(n(C)c1C(C)C)C(=O)C=C(OC)C2=O | 150 | 1 | 150 | –
Cn1c2c(c(CO)c1C1CC1)C(=O)C(N1CC1)=CC2=O | 0.603 | 104 | 0.0058 | MTD (Mus musculus [16]): 100 mg/kg; MTD (Mus musculus [17]): 100 mg/kg; MTD (Mus musculus [18]): 100 mg/kg; MTD (Mus musculus [19]): 100 mg/kg
COC1=CC(=O)c2c(c(COC(N)=O)c(C3CC3)n2C)C1=O | 29 | 65.9 | 0.44 | –
Cn1c2c(c(CO)c1C1CCCCC1)C(=O)C(N1CC1)=CC2=O | 34.5 | 37 | 0.93 | –
Cc1c(CO)c2c(n1C)C(=O)C=C(N1CC1)C2=O | 0.149 | 12.8 | 0.0116 | –
CC1CN1C1=CC(=O)c2c(c(COC(N)=O)c(C3CC3)n2C)C1=O (stereo not drawn) | 12.5 | 27.2 | 0.459 | –
CC(C)c1c(COC(N)=O)c2c(n1C)C(=O)C=C(N1CC1C)C2=O (stereo not drawn) | 20.6 | 23.7 | 0.87 | –
O=C1C(N2CC2)=CC(=O)c2c1c(CO)c1n2CC2CC12 (stereo not drawn) | 0.965 | 13.2 | 0.073 | –
COC1=CC(=O)c2c(c(CO)cn2C)C1=O | 220 | 0.92 | 240 | –
COC1=CC(=O)c2c(c(CO)c(C3CC3)n2C)C1=O | 540 | 0.65 | 820 | –
Cc1c(CO)c2c(n1C)C(=O)C=C(N1C(C)C1C)C2=O (stereo not drawn) | 202 | 14.2 | 14.2 | –
Cn1cc(CO)c2c1C(=O)C=C(N1CC1)C2=O | 0.153 | 15.4 | 0.0086 | –
NC(=O)OCc1c2c(n3c1C1CC1C3)C(=O)C=C(N1CC1)C2=O (stereo not drawn) | 0.003 | – | 0.003 | –
Cn1cc(COC(N)=O)c2c1C(=O)C=C(N1CC1)C2=O | 0.00019 | 1.46 | 0.00013 | –
Cn1c2c(c(COC(N)=O)c1C1CC1)C(=O)C(N1CC1)=CC2=O | 3.33 | 45 | 0.074 | –

Structure (SMILES) | C50 (V79 [4]) [µM] | selectivity ratio [13] | C50 (V79 [14]) [µM] | further results
COC(=O)c1c2c(n(C)c1C1CC1)C(=O)C=C(N1CC1)C2=O | 1.72 | 1.8 | 0.93 | –
CC(C)c1c(CO)c2c(n1C)C(=O)C=C(N1CC1)C2=O | 25.7 | 32.5 | 0.79 | –
COC1=CC(=O)c2c(c(C)c(C(C)C)n2C)C1=O | 1.236 | 1.88 | 0.657 | –
COC1=CC(=O)c2c(c(CO)c(C3CCCCC3)n2C)C1=O | 122.4 | 6 | 20.5 | –
COC(=O)c1c2c(n(C)c1C1CC1)C(=O)C=C(OC)C2=O | 103.5 | 1.7 | 59.8 | –
Cc1c2c(n(C)c1C(C)C)C(=O)C=C(N1CC1)C2=O | – | – | – | C50 (V79 [20]): 0.188 µM; selectivity ratio [21]: 1.77; C50 (V79 [22]): 0.333 µM
CC(C)c1c(CO)c2c(n1C)C(=O)C=C(N1CC1C)C2=O (stereo not drawn) | 127.8 | 9.2 | 13.9 | –
Cc1c(CO)c2c(n1C)C(=O)C=C(NCC(C)(C)O)C2=O | 1260 | 2.5 | 500 | –
COC1=CC(=O)c2c(c(COC(N)=O)c(C(C)C)n2C)C1=O | 20.9 | 179 | 0.117 | –
CC(C)c1c(COC(N)=O)c2c(n1C)C(=O)C=C(N1CC1)C2=O | 47.5 | 8.7 | 5.46 | –
COC1=CC(=O)c2c(c(CO)c(C(C)C)n2C)C1=O | 800 | 4 | 200 | –
COC1=CC(=O)c2c(c(CO)c3n2CC2CC32)C1=O (stereo not drawn) | 108.4 | 1.8 | 60.6 | –
CC1CN1C1=CC(=O)c2c(c(CO)c(C3CC3)n2C)C1=O (stereo not drawn) | 130 | 23.4 | 5.6 | –
COC1=CC(=O)c2c(c(CO)c(C)n2C)C1=O | 1077 | 3.78 | 284.8 | –
Cn1c(/C=C/CO)c(CO)c2c1C(=O)C=C(N1CC1)C2=O [APAZIQUONE] | 0.19 | 50.3 | 0.0038 | –
CO[C@@]12[C@H](COC(N)=O)C3=C(C(=O)C(C)=C(N)C3=O)N1C[C@@H]1N[C@@H]12 [MITOMYCIN] | 0.8 | – | 0.4 | –
